Reference: ChEMBL document CHEMBL1143563, “Enantiospecificity of glutamate carboxypeptidase II inhibition” (J Med Chem, 2005)

Columns and labels:
[1] = species on record: Rattus norvegicus; test: Neuroprotective effect against ischemic injury with median effective concentration in rat; format: functional
Method in brief: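 Cerebral ischemia was simulated in a cell culture model by exposing rat cortical cultures to potassium cyanide and 2-deoxyglucose. Neuroprotection against this injury was reported as a median effective concentration.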

[2] = In vitro inhibition of N-acetyl-L-aspartyl-[3H]L-glutamate binding to Glutamate carboxypeptidase II
Method in brief: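 Purified recombinant GCP II was incubated with radiolabelled substrate N-acetyl-L-aspartyl-[3H]-L-glutamate, and inhibition was reported as IC50. Values are mean ± SD of at least triplicate experiments; where only two experiments were run, the value is the mean of the duplicates.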

IC50 [2] [nM] | Structure (SMILES) | EC50 [1] [nM]
 | O=C(O)CC[C@H](CP(=O)(O)O)C(=O)O | 0.2
1400 | O=C(O)CC[C@@H](CP(=O)(O)Cc1c(F)c(F)c(F)c(F)c1F)C(=O)O | 410
 | O=C(O)CC[C@@H](CP(=O)(O)O)C(=O)O | 70
34 | O=C(O)CC[C@H](CP(=O)(O)Cc1c(F)c(F)c(F)c(F)c1F)C(=O)O | 4.1
 | O=C(O)CCC(CP(=O)(O)O)C(=O)O (centres undefined) | 1.2
 | O=C(O)CCC(CCCS)C(=O)O (racemic) | 13
 | O=C(O)CCC(CP(=O)(O)Cc1c(F)c(F)c(F)c(F)c1F)C(=O)O (racemic) | 9.5
